This is an account of results in PubChem BioAssay.

The source made the active and inactive calls.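 The calls were made as follows, unless noted: active = visually confirmed hit in the image check and inhibition above 20%; inconclusive = visually confirmed hit but inhibition not above 20%; inactive = no visual hit in the image check.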

Assay [1] can be described thus: inhibitors of TNFa-induced NFkB p65 translocation, primary screen, imaging, HUVEC, MLSMR starter and 10KST1 sets (AID 438;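 active = inhibition above 20% together with a positive visual image hit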;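 also: compound added about 3h40 before a 20 min TNFalpha stimulation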;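 as to inhibition: signal is the nuclear over cytoplasmic p65 intensity ratio per well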). The note with it: HUVEC TNFa-induced p65 nuclear translocation; cell count: measured here: nuclei count (cytotoxicity indicator), at 2.08 µM; inhibition: at 2 µM, stronger effect = higher value, 0% TNFa-plus-vehicle, 100% no-TNFa wells.
Assay [2] can be described thus: inhibitors of mutant huntingtin aggregation, primary screen, imaging, exon1htt(103Q)mCFP cells, high-content imaging (AID 483;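 active = visual image review flags a hit and inhibition of aggregation exceeds 20%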;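 also: compound exposure lasted 3 days before fixation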;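 as to nuclei count: percent of the per-plate median nuclei count of sample wells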). The note with it: exon1htt(103Q)mCFP cell line, aggregate imaging, at 2 µM; inhibition of aggregation: stronger effect = higher value; nuclei count: measured here: cell count, toxicity.
A short description of assay [3]: inhibitors of E-selectin induction by TNFa, primary screen, imaging, HUVEC, immunofluorescence, MLSMR starter and 10KST1 sets (AID 487).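 As to inhibition: signal is fraction of cell area covered by stained E-selectin grains.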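 As to nuclei count: 100% = median nuclei count of all wells on the same plate.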 Conditions: HUVEC TNFalpha-induced E-selectin immunofluorescence imaging, at 2 µM; inhibition: stronger effect = higher value; nuclei count: measured here: cell number, toxicity.
Assay [4] has as its target Voltage-gated potassium channel subunit beta-2 (Rattus norvegicus) (UniProt P62483). As to the kind of experiment: KvBeta enzyme negative modulators, primary screen, biochemical, NADPH fluorescence (AID 622;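 active = fluorescence slope higher than the sample average by over 3 SD, cut at about -0.22 in these data, passing the limit was not always enough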;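 also: slope of raw intensity against log time taken from 70 to 1610 s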). Conditions: recombinant KvBeta, 4-cyanobenzaldehyde reduction, at 10 µM, stronger effect = higher value.
The target is the same in assay [5]. As to the kind of experiment: KvBeta positive modulators, primary screen, biochemical, NADPH fluorescence (AID 623;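 active = NADPH fluorescence slope more negative than the mean of all samples by about 3 SD, 99.7% confidence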;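 also: fluorescence intensity change per second fitted from 20 to 320 s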). Conditions: Recombinant KvBeta, NADPH fluorescence decrease slope, 10 min; at 10 µM; stronger effect = lower value.
For assay [6], the target named is Alpha-2C adrenergic receptor (Homo sapiens) (UniProt P18825). The assay is described as follows: modulators of alpha2C/GIRK thallium flux, primary screen, cell-based, HEK293 alpha2C/GIRK1/2 (AID 624;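 active = fluorescence slope after compound addition differing from the mean of all screened samples at 99.7% confidence, in either direction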;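 also: slope of fluorescence ratio to pre-addition baseline per second over 15 to 24 s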). Conditions: thallium flux BTC fluorescence, at 10 µM, actives lie on both sides.
The nature of assay [7]: inhibitors of larval lipid processing in zebrafish, primary screen, whole organism, PED6 fluorescence, gall bladder and intestine (AID 686;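 active = a full or partial loss of lipid-probe fluorescence in the fish gall bladder, intestine or both, judged by eye; inactive = no fluorescence loss, or compound toxic to the fish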;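 also: larvae 5 to 7 days old with five fish per well; signal comes from phospholipase A2 cleavage of quenched PED6 carried via bile; overnight exposure to compound and PED6 before scoring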). The note with it: Zebrafish larvae PED6 lipid processing, fluorescence scoring; screened at 20 µM (by protocol). The method in brief: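 Also added: quenched phospholipase substrate PED6, 100 nM final, ingested by larvae; System: zebrafish larvae, 5-7 d; Quantity: 5 larvae per well; Compound: 20 µM single dose; Schedule: overnight compound and PED6 incubation; Read-out: visual per-well fluorescence inhibition score; Measured by: By-eye fluorescence microscopy; Medium: E3.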

Assay [8] is described as follows: inhibitors of Sendai virus-induced IRF3 signaling, primary screen, TLR/RLR signaling modifier project, cell-based, Sendai virus stimulus, luciferase, 10K MLSCN set (AID 602276;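 active = inhibition at or above 50% at 10 µM; inactive = inhibition below 50%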;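 also: firefly luciferase from ISG56 promoter only with Renilla not read in this screen; 0% = Sendai virus plus DMSO and 100% = medium plus DMSO without virus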). The note with it: HEK293 RL24 IRF3 luciferase reporter, at 10 µM, stronger effect = higher value. A general note: In a reporter assay the amount or activity of a reporter protein is the signal.
Assay [9] is described as follows: inhibitors of poly I:C-induced TLR3 signaling, primary screen, cell-based, poly I:C stimulus, luciferase, 10K MLSCN set (AID 602277;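 active = inhibition of the reporter signal at or above 50%; inactive = inhibition below 50%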). Conditions: HEK293-TLR3 RL24 IRF3 luciferase reporter, at 10 µM, stronger effect = higher value.

Chain of Alpha-2C adrenergic receptor (Homo sapiens) (P18825 whole entry, looked up): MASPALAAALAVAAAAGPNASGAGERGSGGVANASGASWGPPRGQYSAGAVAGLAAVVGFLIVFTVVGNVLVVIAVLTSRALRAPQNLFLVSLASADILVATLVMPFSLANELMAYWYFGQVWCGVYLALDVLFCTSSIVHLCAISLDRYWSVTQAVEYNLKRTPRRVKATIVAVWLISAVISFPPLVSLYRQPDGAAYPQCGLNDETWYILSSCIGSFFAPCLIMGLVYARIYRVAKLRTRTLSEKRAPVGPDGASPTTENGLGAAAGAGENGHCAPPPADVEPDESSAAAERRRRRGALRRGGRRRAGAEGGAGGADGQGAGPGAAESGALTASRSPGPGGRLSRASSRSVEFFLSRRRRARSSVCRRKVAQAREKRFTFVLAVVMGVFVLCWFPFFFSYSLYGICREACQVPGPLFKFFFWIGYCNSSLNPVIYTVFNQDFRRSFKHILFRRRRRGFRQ
Chain of Voltage-gated potassium channel subunit beta-2 (Rattus norvegicus) (P62483 whole entry, looked up): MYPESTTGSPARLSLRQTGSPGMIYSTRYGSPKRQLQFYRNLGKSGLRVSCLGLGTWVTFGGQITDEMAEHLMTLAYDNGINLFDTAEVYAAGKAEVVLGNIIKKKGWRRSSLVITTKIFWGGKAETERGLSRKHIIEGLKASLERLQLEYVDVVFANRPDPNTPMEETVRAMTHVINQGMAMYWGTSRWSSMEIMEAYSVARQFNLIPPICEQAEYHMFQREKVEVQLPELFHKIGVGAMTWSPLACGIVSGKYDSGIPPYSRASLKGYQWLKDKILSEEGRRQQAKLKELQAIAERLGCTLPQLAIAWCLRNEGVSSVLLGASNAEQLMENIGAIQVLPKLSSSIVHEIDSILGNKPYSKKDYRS

Take `Cc1ccc(CS(=O)(=O)Cc2ccc(C(=O)NCc3ccccn3)o2)cc1`: in [1], the cell count was 454. The inhibition (in general, the relative decrease from the control value, in per cent) in [1] is 6% (inactive); in assay [3], 8.5% (inactive); in [8], 12% (inactive); in assay [9], 7.77% (inactive). In addition, the inhibition of aggregation in assay [2] was -2.9% (inactive). The nuclei count turned out to be 102% in assay [2] and 93.1% in assay [3]. For the same compound, the fluorescence slope in assay [4] is -0.18 (inactive). Also, the NADPH fluorescence slope in assay [5] was -2.3e-05 (inactive). The slope in assay [6] was 0.00535 (inactive). For the same compound, the result in [7] was inactive.

`Cc1cccc(NC(=O)CCCCCN2C(=O)c3ccccc3C2=O)n1`: the cell count in [1] is 495. Further, the inhibition in assay [1] is -4.8% (inactive); in assay [3], -68.6% (inactive); in assay [8], 15.6% (inactive); in [9], 15.2% (inactive). Moreover, the inhibition of aggregation in assay [2] is -19.8% (inactive). The nuclei count amounted to 103% in [2] and 167% in [3]. Besides, in assay [4], the fluorescence slope is -0.44 (inactive). Further, in assay [5], the NADPH fluorescence slope was -6.5e-05 (inactive). The slope in [6] was 0.00404 (inactive). Also, in [7], the compound was classed as inactive.

Consider `COc1cc(C)c(Br)cc1S(=O)(=O)N1CCOCC1`, for which the cell count in [1] was found to be 397. The inhibition in [1] was 6.3% (inactive); in assay [3] it was -68.9% (inactive); in [8], 11.9% (inactive); in assay [9] it was 4.48% (inactive). Further, the inhibition of aggregation in [2] is 3.4% (inactive). Further, the nuclei count in assay [2] is 106%; in assay [3] it was 126%. In addition, the fluorescence slope in assay [4] was -0.461 (inactive). The NADPH fluorescence slope in assay [5] is -4.2e-05 (inactive). In addition, in [6], the slope was 0.00698 (inactive). For the same compound, the compound was called inactive in assay [7].

Consider `COc1cc(C(=O)Nc2cc(-c3ccccc3)[nH]n2)cc(OC)c1OC`, for which the cell count in [1] was determined as 456. Moreover, the inhibition in [1] is -6.3% (inactive); in [3], -41% (inactive); in assay [8] it was 22.1% (inactive); in [9], 33.8% (inactive). Further, the inhibition of aggregation in [2] is 15.9% (inactive). Further, the nuclei count was 94.3% in assay [2] and 114% in [3]. The fluorescence slope in assay [4] is -0.385 (inactive). Besides, in assay [5], the NADPH fluorescence slope is -4.1e-05 (inactive). Besides, in assay [6], the slope is 0.00552 (inactive). Further, the compound was classed as inactive in [7].

Take `CCN(CC)S(=O)(=O)c1cccc(-c2nnc(SCCOc3ccccc3C)o2)c1`: the cell count in [1] was determined as 356. In addition, the inhibition is 0.4% (inactive) in assay [1], 3.8% (inactive) in assay [3], 9.64% (inactive) in [8] and -24.4% (inactive) in assay [9]. Also, the inhibition of aggregation in assay [2] was -13.5% (inactive). For the same compound, the nuclei count in assay [2] was 95.4%; in [3], 114%. Besides, the fluorescence slope in assay [4] is -0.458 (inactive). Also, the NADPH fluorescence slope in [5] was -8e-05 (inactive). In addition, the slope in assay [6] was 0.00732 (inactive). Moreover, the call in [7] was inactive.

Consider `Cc1ccc2[nH]c3c(=O)n(CCCN4CCN(C)CC4)cnc3c2c1`, for which, in assay [1], the cell count was 478. Besides, the inhibition was 1% (inactive) in assay [1], -36.8% (inactive) in assay [3], 1.24% (inactive) in assay [8] and 22.2% (inactive) in [9]. In addition, the inhibition of aggregation in assay [2] was -13.7% (inactive). For the same compound, the nuclei count was determined as 105% in [2] and 115% in [3]. Also, in assay [4], the fluorescence slope is -0.38 (inactive). For the same compound, the NADPH fluorescence slope in assay [5] is -2.9e-05 (inactive). In assay [6], the slope was 0.0053 (inactive). In addition, the result in assay [7] was inactive.

Turning to `Cc1ccc(CN2CCN(C(=O)C3CCC3)CC2)cc1`, in assay [1], the cell count stood at 361. The inhibition in assay [1] was 3.3% (inactive); in assay [3], -20.6% (inactive); in assay [8], 15.1% (inactive); in assay [9] it was 6.88% (inactive). In addition, the inhibition of aggregation in [2] is 23.3% (inactive). The nuclei count was 94.3% in assay [2] and 104% in assay [3]. In addition, the fluorescence slope in assay [4] was -0.447 (inactive). Further, in [5], the NADPH fluorescence slope was -2.3e-05 (inactive). In addition, the slope in assay [6] was 0.00503 (inactive). Moreover, the outcome in assay [7] was “inactive; toxic”.

Consider `O=C(NC1CCCC1)C(NS(=O)(=O)c1cccc2nsnc12)c1ccccc1` (stereo unspecified), for which the cell count in assay [1] was determined as 309. For the same compound, the inhibition in [1] is -16.3% (inactive); in [3], -22.2% (inactive); in [8] it was 17.9% (inactive); in [9], 17.3% (inactive). The inhibition of aggregation in assay [2] is 2.5% (inactive). Moreover, the nuclei count amounted to 103% in [2] and 109% in [3]. Moreover, the fluorescence slope in [4] was -0.329 (inactive). The NADPH fluorescence slope in assay [5] was 1.1e-05 (inactive). Further, the slope in [6] is 0.0045 (inactive). Besides, the call in assay [7] was inactive.

On to `Cc1cccc(N(CC(=O)N2CCCC2)S(=O)(=O)c2ccccc2)c1C`, for which, in [1], the cell count was determined as 288. The inhibition was -2.3% (inactive) in [1], -156% (inactive) in assay [3], -11.4% (inactive) in assay [8] and -6.79% (inactive) in [9]. The inhibition of aggregation in assay [2] is 23.9% (inactive). Also, the nuclei count stood at 87.6% in assay [2] and 98.1% in assay [3]. In addition, the fluorescence slope in assay [4] is -0.423 (inactive). Moreover, in assay [5], the NADPH fluorescence slope was -4.5e-05 (inactive). The slope in [6] was 0.00511 (inactive). For the same compound, the compound was classed as inactive in [7].

Regarding `CCOC(=O)C1=C(c2ccccc2)N2CCS(=O)(=O)N=C2S1`, the cell count in assay [1] was 531. Further, the inhibition in assay [1] is 0.5% (inactive); in assay [3], -98.9% (inactive); in assay [8] it was 16.1% (inactive); in assay [9] it was 20.5% (inactive). In addition, the inhibition of aggregation in assay [2] was -5.8% (inactive). Also, the nuclei count turned out to be 105% in [2] and 108% in assay [3]. Further, in assay [4], the fluorescence slope was -0.271 (inactive). Also, in [5], the NADPH fluorescence slope was -1e-05 (inactive). Besides, the slope in [6] was 0.0047 (inactive). Moreover, the call in assay [7] was inactive.

With `CN(C)C(=O)COc1ccc2cc(-c3ccccc3)c(=O)oc2c1`, the cell count in assay [1] was 300. Moreover, the inhibition was -4% (inactive) in assay [1], -75.1% (inactive) in assay [3], -24.2% (inactive) in assay [8] and 98.1% (active) in assay [9]. Also, the inhibition of aggregation in assay [2] is 14.5% (inactive). Moreover, the nuclei count came out at 89.5% in [2] and 146% in assay [3]. In addition, in assay [4], the fluorescence slope was -0.00785 (inactive). The NADPH fluorescence slope in assay [5] is 0 (inactive). The slope in assay [6] was 0.0053 (inactive). The result in [7] was inactive.

As to `Cc1nnc(NC(=O)CCC(=O)N2CCC(C)CC2)s1`, the cell count in assay [1] was 355. The inhibition in [1] was -2% (inactive); in [3], -84.2% (inactive); in assay [8], 12.2% (inactive); in assay [9], 14% (inactive). The inhibition of aggregation in [2] was -13.9% (inactive). Also, the nuclei count worked out at 119% in assay [2] and 120% in [3]. For the same compound, the fluorescence slope in assay [4] was -0.465 (inactive). The NADPH fluorescence slope in assay [5] is -4.6e-05 (inactive). Further, the slope in assay [6] is 0.0059 (inactive). In addition, in assay [7], the compound was classed as inactive.

As to `CC(C)NC(=O)c1ccccc1NC(=O)CCS(=O)(=O)Cc1ccccc1`, in assay [1], the cell count amounted to 560. The inhibition in assay [1] is 6.6% (inactive); in assay [3] it was -26% (inactive); in [8], -21.6% (inactive); in [9], -8.53% (inactive). Moreover, the inhibition of aggregation in assay [2] is -10% (inactive). Further, the values for the nuclei count in [2] and in [3] were 108% and 107%, respectively. For the same compound, in assay [4], the fluorescence slope is -0.516 (inactive). Besides, the NADPH fluorescence slope in assay [5] was 2.6e-05 (inactive). Also, in assay [6], the slope was 0.00472 (inactive). Also, the compound was called inactive in [7].
